Where two headings read alike, the source gives them in different places.
Columns and labels:
[1] = Plasma pharmacokinetics in the doravirine/islatravir drug interaction study; type: in vivo, human
How it was run: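 Healthy adults were randomized and blinded. They took oral doravirine 100 mg or placebo QD for 5 days, then islatravir 2.25 mg QD for 14 days, then both for 5 days, with no washout and ≥10 h fasting before dosing on PK days. K2EDTA plasma went to validated LC-MS/MS (islatravir LLOQ 0.10 ng/mL). AUC0–24h used linear-up/log-down; GMRs came from a ln-scale mixed-effects model.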

CYP enzymes = conditions: cited from earlier work
Safety and tolerability = type: in vivo, human; conditions: doravirine 100 mg QD, islatravir 2.25 mg QD, alone or in combination; participants without HIV
How it was run: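 Safety was assessed throughout the study by adverse-event monitoring, physical examinations, vital signs, electrocardiography and laboratory safety tests. Investigators graded clinical adverse events as mild, moderate or severe in intensity. The analysis set was all participants given at least one dose of active study drug or placebo. Dosing was oral with water at the same time each day.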

[2] = cited from earlier work
[3] = cited from earlier work; remark: listed apart in the source
[4] = cited from earlier work; remark: listed apart in the source
[5] = single oral doses, participants without HIV

Which results are given for `Cn1c(Cn2ccc(C(F)(F)F)c(Oc3cc(Cl)cc(C#N)c3)c2=O)n[nH]c1=O` [Doravirine]?
Doravirine C24h, GMR (90% CI), (doravirine + islatravir)/doravirine ([1]; doravirine 100 mg QD with vs without islatravir 2.25 mg QD): 1.12 (0.95–1.32); AUC(0-t) ([1]; human, plasma, oral, 100 mg): 34 µM·h; Cmax ([1]; human, plasma, oral, 100 mg): 2440 nM; Tmax ([1]; human, plasma, oral, 100 mg): 2.5 h; concentration at 24 h ([1]; human, plasma, oral, 100 mg): 773 nM; Inhibition or induction of CYP enzymes (CYP enzymes; in vitro): not an inhibitor or inducer of CYP enzymes; Tolerability (Safety and tolerability): generally well tolerated; Apparent terminal half-life ([2]; 6–1200 mg orally): 12 to 21 h; Time to attainment of steady state ([2]; QD dosing, 200 mg orally): approximately 5 days; Range of median Tmax previously reported [2]: 1 to 4 h; Reduction of doravirine exposure on coadministration with rifabutin ([2]; moderate CYP3A4 inducer): 50%; Reduction of doravirine exposure on coadministration with rifampin ([2]; strong CYP3A4 inducer): 88%; Tolerability ([3]; doses of up to 1,200 mg in clinical studies): generally well tolerated

Which AUC(0-t) ([1]; human, plasma, oral, 2.25 mg) does the source give for `C#C[C@]1(CO)O[C@@H](n2cnc3c(N)nc(F)nc32)C[C@@H]1O` [Islatravir, 4'-Ethynyl-2-fluoro-2'-deoxyadenosine] here?
Its AUC(0-t) is 0.254 µM·h.

And the Cmax ([1]; human, plasma, oral, 2.25 mg)?
The Cmax was 63.5 nM.

And the Tmax ([1]; human, plasma, oral, 2.25 mg)?
Its Tmax is 0.52 h.

And the “Time to steady-state plasma concentrations” value ([4]; oral QD dosing)?
Its value is ~14 days.

And the Half-life of islatravir [4, 5]?
Its Half-life of islatravir is 49 to 61 h.

And the “Time at which peak plasma concentrations were attained” value [4, 5]?
The value was ~ 0.5 h.

What about the “Metabolism by CYP enzymes” value (CYP enzymes) of the same compound?
The value was “not metabolized by CYP enzymes”.

And the Tolerability (Safety and tolerability)?
Its Tolerability is “generally well tolerated”.

What about the Tolerability ([3]; treatment-naive people living with HIV-1, oral doses 0.5–30 mg) of the same compound?
The Tolerability was “generally well tolerated”.

Which “Time at which peak intracellular islatravir-TP concentrations were attained” value ([4]; after islatravir administration) does the source give for `C#C[C@]1(COP(=O)(O)OP(=O)(O)OP(=O)(O)O)O[C@@H](n2cnc3c(N)nc(F)nc32)C[C@@H]1O` [islatravir-TP] here?
The value was 6 to 24 h.

What about the “Apparent terminal half-life of islatravir-TP” value ([4]; dosed daily to steady state) of the same compound?
The value was “exceeded 7 days”.

And the “Time to steady state of intracellular islatravir-TP” value ([4]; oral QD dosing of islatravir)?
The value was ≤ 28 days.

What about the “Intracellular half-life of islatravir-TP” value ([4]; single oral doses of islatravir) of the same compound?
The value was 118 to 171 h.

Source: article PMC8245385 (Clinical Drug Investigation, 2021)
